From ChEMBL document CHEMBL1275358, “Synthesis and anticancer activity of new 1-[(5 or 6-substituted 2-alkoxyquinoxalin-3-yl)aminocarbonyl]-4-(hetero)arylpiperazine derivatives” (Bioorg Med Chem, 2010)
The source made the active and inactive calls. The rule behind the calls is not given here.

What was measured:
HCT-116 [1] = assay: Resistant index, ratio of IC50 for human HCT15 cells to IC50 for human HCT116 cells; assay type: functional
HCT-15 = assay: Growth inhibition of human HCT15 cells after 96 hrs by sulforhodamine B assay; assay type: functional, cell-based; conditions: HCT-15, 96 h
Outline: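 SRB assay with 96 h exposure to a range of concentrations and a DMSO control. Cells were TCA-fixed, SRB-stained and read at 530 nm to give IC50. Cells were kept at 37 °C, 5% CO₂. MDA-MB-231, HCT116, Caki-1, UMRC2 and PANC-1 were grown in DMEM with 10% FBS, HEPES, P/S and glutamine. All other lines were grown in RPMI1640 with 10% FBS, pyruvate, HEPES and P/S.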

HCT-116 [2] = assay: Growth inhibition of human HCT116 cells after 96 hrs by sulforhodamine B assay; assay type: functional, cell-based; conditions: HCT-116, 96 h
Outline: (§1)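 SRB assay with 96 h exposure to a range of concentrations and a DMSO control. Cells were TCA-fixed, SRB-stained and read at 530 nm to give IC50. Cells were kept at 37 °C, 5% CO₂. All other lines were grown in RPMI1640 with 10% FBS, pyruvate, HEPES and P/S.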

MDA-MB-231 [3] = assay: Growth inhibition of human MDA-MB-231 cells at 5 nM after 96 hrs by sulforhodamine B assay relative to control; assay type: functional; conditions: MDA-MB-231, 96 h
MDA-MB-231 [4] = assay: Growth inhibition of human MDA-MB-231 cells at 10 nM after 96 hrs by sulforhodamine B assay relative to control; assay type: functional; conditions: MDA-MB-231, 96 h
[5] = Growth inhibition of human UMRC2 cells after 96 hrs by sulforhodamine B assay; assay type: functional, cell-based; conditions: UMRC2, 96 h; outline: as §1
HepG2 = assay: Growth inhibition of human HepG2 cells after 96 hrs by sulforhodamine B assay; assay type: functional, cell-based; conditions: HepG2, 96 h; outline: as §1
CAKI-1 = assay: Growth inhibition of human Caki1 cells after 96 hrs by sulforhodamine B assay; assay type: functional, cell-based; conditions: CAKI-1, 96 h; outline: as §1
OVCAR-3 = assay: Growth inhibition of human OVCAR-3 cells after 96 hrs by sulforhodamine B assay; assay type: functional, cell-based; conditions: OVCAR-3, 96 h; outline: as §1
SK-MEL-28 = assay: Growth inhibition of human SK-MEL-28 cells after 96 hrs by sulforhodamine B assay; assay type: functional, cell-based; conditions: SK-MEL-28, 96 h; outline: as §1
U-251 = assay: Growth inhibition of human U251 cells after 96 hrs by sulforhodamine B assay; assay type: functional, cell-based; conditions: U-251, 96 h; outline: as §1
MKN-45 = assay: Growth inhibition of human MKN45 cells after 96 hrs by sulforhodamine B assay; assay type: functional, cell-based; conditions: MKN-45, 96 h; outline: as §1
HeLa = assay: Growth inhibition of human HeLa cells after 96 hrs by sulforhodamine B assay; assay type: functional, cell-based; outline: as §1
PC-3 = assay: Growth inhibition of human PC3 cells after 96 hrs by sulforhodamine B assay; assay type: functional, cell-based; conditions: PC-3, 96 h; outline: as §1
PANC-1 = assay: Growth inhibition of human PANC1 cells after 96 hrs by sulforhodamine B assay; assay type: functional, cell-based; conditions: PANC-1, 96 h; outline: as §1
HT-29 = assay: Growth inhibition of human HT-29 cells after 96 hrs by sulforhodamine B assay; assay type: functional, cell-based; conditions: HT-29, 96 h; outline: as §1
MDA-MB-231 [6] = assay: Growth inhibition of human MDA-MB-231 cells after 96 hrs by sulforhodamine B assay; assay type: functional, cell-based; conditions: MDA-MB-231, 96 h; outline: as §1
A549 = assay: Growth inhibition of human A549 cells after 96 hrs by sulforhodamine B assay; assay type: functional, cell-based; conditions: A549, 96 h; outline: as §1
MDA-MB-231 [7] = assay: Induction of apoptosis in human MDA-MB-231 cells assessed as decrease of Bcl-2 protein level at 70 nM after 24 to 72 hrs by Western blotting; assay type: functional, cell-based
Outline: (§2)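 MDA-MB-231 cells were exposed to 70 nM for 24, 48 or 72 h alongside untreated controls. After a PBS wash, cells were lysed in 25 mM Tris-HCl pH 7.5, 300 mM NaCl, 1% Triton X-100 with protease inhibitors. Protein was quantified by BCA, run on SDS-PAGE and transferred to nitrocellulose. Blots were probed for p21WAF1, Bcl-2 and Bad, with β-actin as the loading control.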

MDA-MB-231 [8] = assay: Growth inhibition of human MDA-MB-231 cells at 20 nM after 96 hrs by sulforhodamine B assay relative to control; assay type: functional; conditions: MDA-MB-231, 96 h
MDA-MB-231 [9] = assay: Cell cycle arrest in human MDA-MB-231 cells assessed as accumulation at G2/M phase at 0.02 to 0.2 uM after 3 to 12 hrs using propidium iodide staining; assay type: functional, cell-based
MDA-MB-231 [10] = assay: Induction of apoptosis in human MDA-MB-231 cells assessed as increase of p21 WAF1 protein level at 70 nM after 24 to 72 hrs by Western blotting; assay type: functional, cell-based; outline: as §2
MDA-MB-231 [11] = assay: Induction of apoptosis in human MDA-MB-231 cells assessed as DNA fragmentation; assay type: functional, cell-based
MDA-MB-231 [12] = assay: Induction of apoptosis in human MDA-MB-231 cells assessed as PARP fragmentation; assay type: functional, cell-based
MDA-MB-231 [13] = assay: Growth inhibition of human MDA-MB-231 cells at 3 uM after 96 hrs by sulforhodamine B assay relative to control; assay type: functional; conditions: MDA-MB-231, 96 h
Outline: (§3)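 MDA-MB-231 cells in DMEM with 10% FBS, 10 mM HEPES, P/S and 2 mM L-glutamine at 37 °C, 5% CO2, were treated in 96-well plates for 96 h, either alone or with a 20 nM co-treatment. They were then TCA-fixed, SRB-stained and read at 530 nm. Results are % growth inhibition versus untreated cells, with 0.5% DMSO as vehicle control, from triplicates in at least two experiments.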

MDA-MB-231 [14] = assay: Growth inhibition of human MDA-MB-231 cells at 5 uM after 96 hrs by sulforhodamine B assay relative to control; assay type: functional; conditions: MDA-MB-231, 96 h; outline: as §3
MDA-MB-231 [15] = assay: Growth inhibition of human MDA-MB-231 cells at 0.2 uM after 96 hrs by sulforhodamine B assay relative to control; assay type: functional; conditions: MDA-MB-231, 96 h
MDA-MB-231 [16] = assay: Growth inhibition of human MDA-MB-231 cells at 0.1 uM after 96 hrs by sulforhodamine B assay relative to control; assay type: functional; conditions: MDA-MB-231, 96 h

Compound	IC50 (HCT-116 [2])	IC50 [5]	IC50 (HepG2)	IC50 (CAKI-1)	IC50 (OVCAR-3)	IC50 (SK-MEL-28)	IC50 (U-251)	IC50 (MKN-45)	IC50 (HeLa)	IC50 (PC-3)	IC50 (PANC-1)	IC50 (HT-29)	IC50 (MDA-MB-231 [6])	IC50 (A549)	also measured
CC(=O)O[C@H]1C(=O)[C@@]2(C)[C@H]([C@H](OC(=O)c3ccccc3)[C@]3(O)C[C@H](OC(=O)[C@H](O)[C@@H](NC(=O)c4ccccc4)c4ccccc4)C(C)=C1C3(C)C)[C@]1(OC(C)=O)CO[C@@H]1C[C@@H]2O [PACLITAXEL]	2 nM														Ratio IC50 (HCT-116 [1]): 70; IC50 (HCT-15): 140 nM
COc1cccc2c1C(=O)c1c(O)c3c(c(O)c1C2=O)C[C@@](O)(C(=O)CO)C[C@@H]3O[C@H]1C[C@H](N)[C@H](O)[C@H](C)O1 [DOXORUBICIN]															inhibition at 0.005 µM (MDA-MB-231 [3]): 4.2%; inhibition at 0.01 µM (MDA-MB-231 [4]): 59.2%
COc1cc(OC)cc(N2CCN(C(=O)Nc3nc4c(C)cccc4nc3OC)CC2)c1	50 nM	30 nM	63 nM	32 nM	39 nM	64 nM	54 nM	57 nM	62 nM	57 nM	54 nM	55 nM	60 nM	56 nM	
COc1cc(OC)cc(N2CCN(C(=O)Nc3nc4cc(Cl)ccc4nc3OC)CC2)c1	68 nM	65 nM	63 nM	53 nM	42 nM	110 nM	56 nM	64 nM	73 nM	76 nM	98 nM	79 nM	50 nM	73 nM	
COc1cc(OC)cc(N2CCN(C(=O)Nc3nc4cc(F)ccc4nc3OC)CC2)c1 [SUPINOXIN]	20 nM	13 nM	19 nM	11 nM	12 nM	20 nM	15 nM	20 nM	21 nM	21 nM	21 nM	21 nM	12 nM	21 nM	Activity (MDA-MB-231 [7]): Active; inhibition at 0.02 µM (MDA-MB-231 [8]): 14%; Activity (MDA-MB-231 [9]): Active; Activity (MDA-MB-231 [10]): Active; Ratio IC50 (HCT-116 [1]): 0.72; Activity (MDA-MB-231 [11]): Active; IC50 (HCT-15): 21 nM; Activity (MDA-MB-231 [12]): Active
COc1cc(OC)cc(N2CCN(C(=O)Nc3nc4c(OC)cccc4nc3OC)CC2)c1	60 nM	29 nM	57 nM	33 nM	44 nM	68 nM	58 nM	52 nM	63 nM	57 nM	42 nM	74 nM	56 nM	64 nM	
O=c1[nH]cc(F)c(=O)[nH]1 [FLUOROURACIL]															inhibition at 3 µM (MDA-MB-231 [13]): 3.3%; inhibition at 5 µM (MDA-MB-231 [14]): 41.6%
COc1cc(OC)cc(N2CCN(C(=O)Nc3nc4cc(C)ccc4nc3OC)CC2)c1	47 nM	39 nM	45 nM	29 nM	23 nM	47 nM	31 nM	40 nM	51 nM	63 nM	70 nM	48 nM	32 nM	55 nM	
Nc1ccn([C@@H]2O[C@H](CO)[C@@H](O)C2(F)F)c(=O)n1 [GEMCITABINE]															inhibition at 0.2 µM (MDA-MB-231 [15]): 17.7%; inhibition at 0.1 µM (MDA-MB-231 [16]): 1%
